Measured values from paper PMC4050191 (FEBS Open Bio, 2014).
Values joined by “and” are separate entries in the source; they are usually repeats but may differ in a detail not shown here. Identical values can stand only once. Like-named read-outs stand apart in the source and are kept apart here. Blank lines part the entries; values can stand above or below the molecule they belong to.

Columns and labels:
[1] = test system: HsCen1 (full-length human centrin 1); test: ITC, peptide binding to full-length HsCen1
Procedure, shortened: (§1)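 Recombinant human centrin (full-length or C-terminal domain; Asp variants made by double-PCR mutagenesis) was expressed in E. coli BL21(DE3), heat-treated at 63 °C, then purified by ion-exchange, phenyl and gel-filtration chromatography. ITC at 30 °C: 10 μM centrin titrated with 100 μM N-acetylated, C-amidated peptide in 50 mM MOPS, 100 mM NaCl, pH 7.5, plus 1 mM CaCl₂ or 2 mM EDTA. Dilution heats subtracted; data fitted for n, Ka and ΔH.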

C-HsCen2-T138D = test: ITC, peptide binding to C-HsCen2 T138D; set-up: species or system human; conditions: presence of Ca2+; versus C-HsCen2 wild type
Procedure, shortened: as §1

C-HsCen2-S158D = test: ITC, peptide binding to C-HsCen2 S158D; set-up: species or system human; conditions: versus C-HsCen2 wild type
Procedure, shortened: as §1

C-HsCen2 T138D-S158D = test: ITC, peptide binding to C-HsCen2 T138D-S158D; set-up: species or system human; conditions: presence of Ca2+; versus C-HsCen2 wild type
Procedure, shortened: as §1

[2] = biological target: CK2 (catalytic α and regulatory β subunits complex) (Homo sapiens, UniProt P67870+P68400); test: In vitro phosphorylation by CK2, HPLC quantification; assay type: biochemical; conditions: for reduction of phosphorylation by addition of Ca2+: CK2, 37 °C
Chain of CK2 (catalytic α and regulatory β subunits complex) (P68400 whole entry): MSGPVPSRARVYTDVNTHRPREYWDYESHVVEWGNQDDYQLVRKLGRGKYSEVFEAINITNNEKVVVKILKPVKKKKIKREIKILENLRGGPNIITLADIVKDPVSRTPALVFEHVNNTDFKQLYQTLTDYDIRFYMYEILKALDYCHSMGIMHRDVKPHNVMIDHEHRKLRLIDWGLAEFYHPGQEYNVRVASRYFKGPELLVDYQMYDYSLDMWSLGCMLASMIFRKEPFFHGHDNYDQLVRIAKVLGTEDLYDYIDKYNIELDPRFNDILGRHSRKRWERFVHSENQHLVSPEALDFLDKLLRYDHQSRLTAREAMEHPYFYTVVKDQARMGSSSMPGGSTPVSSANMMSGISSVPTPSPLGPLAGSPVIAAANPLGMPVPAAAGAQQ
Chain of CK2 (catalytic α and regulatory β subunits complex) (P67870 whole entry partner): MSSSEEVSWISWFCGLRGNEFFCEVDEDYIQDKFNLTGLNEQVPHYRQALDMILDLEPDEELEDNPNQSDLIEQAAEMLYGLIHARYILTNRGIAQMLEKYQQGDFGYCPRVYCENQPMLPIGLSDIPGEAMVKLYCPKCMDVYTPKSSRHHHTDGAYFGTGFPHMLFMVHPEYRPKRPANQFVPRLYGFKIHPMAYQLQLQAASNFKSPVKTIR

[3] = test system: HsC1P (human centrin 1 phosphorylated by CK2 at T138); test: ITC, peptide binding to CK2-phosphorylated HsCen1; conditions: EDTA / absence of Ca2+; phosphorylated versus unphosphorylated centrin 1
[4] = biological target: human centrin 1, full-length (human) (UniProt Q12798); test: ITC
[5] = biological target: transducin β (Trd) 325-340 (UniProt P62873); test: ITC, peptide titrated into centrin; conditions: reference: wild type C-HsCen1; sites T138
[6] = biological target: C-terminal domain of human centrin 1 T138D (human); test: ITC
[7] = biological target: T1, human centrin 1 T138D, full-length (human, UniProt Q12798 1-172, T138D); test: ITC
T1 sequence: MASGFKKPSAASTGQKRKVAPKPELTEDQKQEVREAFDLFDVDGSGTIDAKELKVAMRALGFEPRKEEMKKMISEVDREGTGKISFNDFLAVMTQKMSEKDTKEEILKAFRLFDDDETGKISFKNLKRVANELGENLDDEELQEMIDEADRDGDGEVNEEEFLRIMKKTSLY

[8] = biological target: T2, C-terminal domain of human centrin 1 (M93-Y172) (human, UniProt Q12798 93-172); test: ITC
[9] = biological target: T3, C-terminal domain of human centrin 2 (M93-Y172) (human, UniProt P41208 93-172); test: ITC
T3 sequence (P41208 93-172): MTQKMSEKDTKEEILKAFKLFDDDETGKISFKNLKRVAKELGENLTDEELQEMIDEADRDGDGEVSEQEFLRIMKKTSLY

[10] = biological target: T2, C-terminal domain of human centrin 1 …; test: ITC; remark: listed apart in the source
[11] = biological target: T4, human centrin 1, full-length (human, UniProt Q12798 1-172); test: ITC
T4 sequence: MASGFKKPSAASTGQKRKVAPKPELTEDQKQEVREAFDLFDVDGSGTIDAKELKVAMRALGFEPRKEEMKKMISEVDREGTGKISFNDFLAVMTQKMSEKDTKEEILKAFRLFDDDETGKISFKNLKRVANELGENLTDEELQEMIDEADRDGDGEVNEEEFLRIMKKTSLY

[12] = biological target: T1, human centrin 1 T138D, full-length; test: ITC; remark: listed apart in the source
[13] = biological target: T4, human centrin 1, full-length; test: ITC; remark: listed apart in the source
[14] = biological target: T5, C-terminal domain of human centrin 2 T138D-S158D (human, UniProt P41208 93-172, T138D | S158D); test: ITC
T5 sequence (P41208 93-172 T138D/S158D): as the sequence (P41208 93-172) above, with T46D, S66D counted along it

[15] = biological target: T6, C-terminal domain of human centrin 2 T138D (human, UniProt P41208 93-172, T138D); test: ITC
T6 sequence (P41208 93-172 T138D): as the sequence (P41208 93-172) above, with T46D counted along it

[16] = biological target: T7, C-terminal domain of human centrin 2 S158D (human, UniProt P41208 93-172, S158D); test: ITC
T7 sequence (P41208 93-172 S158D): as the sequence (P41208 93-172) above, with S66D counted along it

[17] = biological target: T5, C-terminal domain of human centrin 2 …; test: ITC; remark: listed apart in the source
[18] = biological target: T3, C-terminal domain of human centrin 2 …; test: ITC; remark: listed apart in the source
[19] = biological target: T6, C-terminal domain of human centrin 2 …; test: ITC; remark: listed apart in the source
[20] = biological target: T7, C-terminal domain of human centrin 2 …; test: ITC; remark: listed apart in the source
[21] = after 5 h, without Ca2+ (Fig. 1A, B)
[22] = after 3 h at 37 °C, EGTA, HPLC peak integration
[23] = after 3 h at 37 °C, presence of Ca2+

Molecule: 641-RADLHHQHSVLHRALQAWVT-660 [R17-Sfi1]
factor of decrease of binding constant of HsCen1 compared with R18-Sfi1 ([1]; absence of Ca2+): 10 | factor of increase of affinity by the T138D mutation (C-HsCen2-T138D): 3 | factor of reduction of affinity by the S158D mutation (C-HsCen2-S158D; absence of Ca2+): 4.7 | factor of increase of affinity by the S158D mutation (C-HsCen2-S158D; presence of Ca2+): 5 | factor of increase of affinity by the T138D-S158D double mutation (C-HsCen2 T138D-S158D): 2

Molecule: C-HsCen1N131K: N131K variant of the C-terminal domain of human centrin 1
reduction of phosphorylation by addition of Ca2+ [2]: 40% | reduction of phosphorylation by the mutation versus wild type ([2]; after 5 h): 30% | protein phosphorylated by CK2 [2, 21]: 50%

Molecule: 677-SQHNRQLLRGALRRWK-692 [R18-Sfi1]
equilibrium association constant Ka ([1]; presence of Ca2+, centrin 1, ITC, one-site binding model): 2.5 10^8 M^−1 | factor of reduction of binding by phosphorylation at T138 [3]: 10

Molecule: C-HsCen2-K131N: K131N variant of the C-terminal domain of human centrin 2
increase in phosphorylation by the mutation versus wild type ([2]; after 5 h): 12% | protein phosphorylated by CK2 [2, 21]: 60%

Molecule: HsTrB, transducin β-derived peptide 325-340 (last WD repeat)
Ka [4]: 170000 M⁻¹ | dH [4]: -12.2 kcal/mol

Molecule: C-HsCen1: C-terminal domain (M93-Y172) of human centrin 1, recombinant; here as CK2 substrate
reduction of phosphorylation by addition of Ca2+ [2]: 30% | protein phosphorylated by CK2 [2, 22]: 62% | protein phosphorylated by CK2 [2, 23]: 30% | protein phosphorylated by CK2 [2, 21]: 80% | protein phosphorylated by CK2 ([2]; after 10 h, presence of EGTA): 95% | protein phosphorylated by CK2 ([2]; after 48 h, presence of Ca2+): 80% | time after which 95% phosphorylation was achieved ([2]; presence of Ca2+): 48 h

Molecule: Ac-MAVATGSWDSFLKIWN-NH2 [HsTrB, transducin β-derived peptide 325-340 (last WD repeat)]
dH [6]: -9.97 kcal/mol | Ka [7]: 180000 M⁻¹ | dH [7]: -8.14 kcal/mol | stoichiometry N [7]: 0.75

Molecule: Ac-TVWAQLARHLVSHQHHLDAR-NH2 [HsSfi1R17inv, repeat 17 peptide of human Sfi1 in reversed sequence orientation]
Ka [8]: 690000 M⁻¹ | dH [8]: -26.6 kcal/mol | stoichiometry N [8]: 0.825 | dH [9]: -20.1 kcal/mol and -22 kcal/mol | stoichiometry N [9]: 0.91 and 1.09 | Ka [10]: 1.49e+08 M⁻¹ | dH [10]: -21.6 kcal/mol | stoichiometry N [10]: 0.8

Molecule: Ac-RADLHHQHSVLHRALQAWVT-NH2 [HsSfiR17, repeat 17 peptide of human Sfi1 (641-660)]
Ka [8]: 120000 M⁻¹ | dH [8]: -43.1 kcal/mol | stoichiometry N [8]: 0.88 | Ka [11]: 347000 M⁻¹ | dH [11]: -19.2 kcal/mol | stoichiometry N [11]: 1.12 | Ka [9]: 190000 M⁻¹ | dH [9]: -31.3 kcal/mol | stoichiometry N [9]: 0.72 | Ka [15]: 230000 M⁻¹ | dH [15]: -9.76 kcal/mol | stoichiometry N [15]: 0.75 | Ka [16]: 40000 M⁻¹ | dH [16]: -38.5 kcal/mol | stoichiometry N [16]: 0.77 | Ka [10]: 1.25e+08 M⁻¹ | dH [10]: -18 kcal/mol | stoichiometry N [10]: 1.21 | Ka [17]: 3.5e+07 M⁻¹ | dH [17]: -22.4 kcal/mol | stoichiometry N [17]: 0.91 | Ka [18]: 1.82e+07 M⁻¹ | dH [18]: -20.2 kcal/mol | stoichiometry N [18]: 0.95 | Ka [19]: 4.54e+07 M⁻¹ | dH [19]: -24.3 kcal/mol | stoichiometry N [19]: 0.86 | Ka [20]: 1.01e+08 M⁻¹ | dH [20]: -25.9 kcal/mol | stoichiometry N [20]: 0.7

Second part, the molecule after the results:

factor of reduction of the phosphorylation rate at T138 ([2]; C-HsCen2-S158D versus S158A variant, without Ca2+): 1.36 | factor of reduction of the phosphorylation rate at T138 ([2]; C-HsCen2-S158D, presence of Ca2+): 2.1
Molecule: C-HsCen2-S158D: S158D phosphomimetic variant of the C-terminal domain of human centrin 2

Ka [4]: 130000 M⁻¹ | dH [4]: -10.6 kcal/mol
Molecule: HsTrBW332L, transducin β peptide 325-340 W332L

other: Ka [5]: weaker; reference 0.54 (0.3)
Molecule: human centrin 1 (HsCen1) C-terminal domain, 93-172 (from UniProt Q12798) C-HsCen1 T138E

other: Ka [5]: weaker; reference 0.54 (0.3)
Molecule: human centrin 1 (HsCen1) C-terminal domain, 93-172 (from UniProt Q12798) C-HsCen1 T138D

protein phosphorylated by CK2 [2, 22]: 45% | protein phosphorylated by CK2 [2, 23]: 15% | protein phosphorylated by CK2 [2, 21]: 48% | protein phosphorylated by CK2 ([2]; after 48 h, presence of Ca2+): 50%
Molecule: C-HsCen2: C-terminal domain (M93-Y172) of human centrin 2, recombinant; here as CK2 substrate

Ka [8]: 3.56e+06 M⁻¹ | dH [8]: -29.8 kcal/mol | stoichiometry N [8]: 1.03 | Ka [11]: 3.47e+06 M⁻¹ | dH [11]: -34.7 kcal/mol | stoichiometry N [11]: 0.88 | Ka [12]: 875000 M⁻¹ | dH [12]: -36.4 kcal/mol | stoichiometry N [12]: 0.83 | Ka [10]: 8.15e+07 M⁻¹ | dH [10]: -22.5 kcal/mol | stoichiometry N [10]: 0.99 | Ka [13]: 2.49e+08 M⁻¹ | dH [13]: -35.5 kcal/mol | stoichiometry N [13]: 0.88 | Ka [7]: 2.39e+08 M⁻¹ | dH [7]: -36.7 kcal/mol | stoichiometry N [7]: 0.77
Molecule: Ac-SQHNRQLLRGALRRWK-NH2 [HsSfiR18, repeat 18 peptide of human Sfi1 (677-692)]

Ka [8]: 8.25e+06 M⁻¹ | dH [8]: -28.1 kcal/mol | Ka [11]: 1.22e+07 M⁻¹ | dH [11]: -28.4 kcal/mol | stoichiometry N [11]: 0.98 | Ka [12]: 2.9e+06 M⁻¹ | dH [12]: -30.2 kcal/mol | stoichiometry N [12]: 0.92 | Ka [14]: 800000 M⁻¹ | dH [14]: -26.8 kcal/mol | Ka [9]: 7.35e+06 M⁻¹ | dH [9]: -29.3 kcal/mol | stoichiometry N [9]: 0.95 | Ka [15]: 2.5e+06 M⁻¹ | dH [15]: -32.7 kcal/mol | stoichiometry N [15]: 0.94 | dH [16]: -23.8 kcal/mol | Ka [10]: 3.96e+07 M⁻¹ | dH [10]: -23.3 kcal/mol | stoichiometry N [10]: 0.93 | Ka [13]: 5.25e+07 M⁻¹ | dH [13]: -28.4 kcal/mol | stoichiometry N [13]: 1.04 | Ka [7]: 1.02e+08 M⁻¹ | dH [7]: -28.5 kcal/mol | stoichiometry N [7]: 0.95 | dH [17]: -23.9 kcal/mol | stoichiometry N [17]: 1.18 | Ka [18]: 5.27e+07 M⁻¹ | dH [18]: -23.4 kcal/mol | stoichiometry N [18]: 0.81 | Ka [19]: 2.71e+07 M⁻¹ | dH [19]: -24 kcal/mol | stoichiometry N [19]: 0.82 | Ka [20]: 4.31e+07 M⁻¹ | dH [20]: -23 kcal/mol | stoichiometry N [20]: 0.89
Molecule: Ac-NWKLLAKGLLIRERLKR-NH2 [P17-XPC, 17-residue peptide of human XPC]
